Experimental data reported in ChEMBL document CHEMBL1944548, “Discovery of kinase spectrum selective macrocycle (16E)-14-methyl-20-oxa-5,7,14,26-tetraazatetracyclo[19.3.1.1(2,6).1(8,12)]heptacosa-1(25),2(26),3,5,8(27),9,11,16,21,23-decaene (SB1317/TG02), a potent inhibitor of cyclin dependent kinases (CDKs), Janus kinase 2 (JAK2), and fms-like tyrosine …” (J Med Chem, 2012).
Activity calls are given as the source filed them. No cut-off for these calls is given here.

Legend:
[1] = Volume of distribution at steady state in BALB/c mouse at 5 mg/kg, iv by LC-MS/MS analysis; type: ADME, organism-based; parameters: dose 5 mg/kg, route intravenous; conditions: in vivo, read-out: Vdss
[2] = Tmax in BALB/c mouse at 75 mg/kg, po by LC-MS/MS analysis; type: ADME, organism-based; parameters: dose 75 mg/kg, route oral; conditions: in vivo
Outline: (§1)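 Male BALB/c mice (~10−12 weeks, 17−22 g) gavaged with 75 mg/kg as a suspension in 0.5% methylcellulose/0.1% Tween 80. Serial blood by cardiac puncture over 0−24 h into K3EDTA, plasma stored at −70 °C, LC−MS/MS; parameters by noncompartmental analysis.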

[3] = tested on: Ramos; assay: Antitumor activity against human Ramos cells xenografted in BALB/c nude mouse assessed as tumor growth inhibition at 75 mg/kg, po qd on a 2 days on and 5 days off schedule for 15 days; type: functional; conditions: read-out: GI
[4] = target: Cytochrome P450 2C19 (Homo sapiens, UniProt P33261); assay: Inhibition of CYP2C19 in human liver microsomes using mephenytoin as substrate after 60 mins by LC-MS/MS analysis; type: ADME, Microsome
Outline: (§2)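 Human liver microsomes (0.5 mg/mL for CYP2C19, 1 mg/mL for CYP2C9), NADPH 1 mM, test at 0.05−25 μM (DMSO 0.35% final), 37 °C; probes mephenytoin 25 μM (CYP2C19) and tolbutamide 120 μM (CYP2C9), 60 min each. IC50 from decrease in metabolite formation vs vehicle.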

[5] = target: Cytochrome P450 3A4 (Homo sapiens, UniProt P08684); assay: Inhibition of CYP3A4 in human liver microsomes using midazolam as substrate after 5 mins by LC-MS/MS analysis; type: ADME, Microsome
[6] = Apparent permeability of the compound from basolateral to apical side in human Caco2 cells at 5 uM after 21 to 28 days by LC/MS analysis; type: ADME, cell-based; conditions: Caco-2
Outline: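 5 μM in HBSS (DMSO <1%) dosed apical or basolateral on 21−28-day confluent Caco-2 monolayers, both sides pH 7.4. Sampled at 2 h, quantified by LC/MS with four-point calibration. Monolayer integrity checked by pre-experiment TEER (450−650 Ωcm2) and Lucifer yellow; efflux ratio = Papp B→A / Papp A→B.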

[7] = target: Cytochrome P450 2D6 (Homo sapiens, UniProt P10635); assay: Inhibition of CYP2D6 in human liver microsomes using dextromethorphan as substrate after 30 mins by LC-MS/MS analysis; type: ADME, Microsome
Outline: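 Human liver microsomes with 1 mM NADPH at 37 °C. Test concentrations 0.05, 0.25, 0.5, 2.5, 5 and 25 μM; final DMSO 0.35%. CYP1A: 0.25 mg/mL microsomes, ethoxyresorufin 0.5 μM, 5 min. CYP2D6: 0.5 mg/mL microsomes, dextromethorphan 5 μM, 30 min. IC50 from the fall in metabolite formation versus vehicle control. Selective inhibitors served as positive controls.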

[8] = target: Tyrosine-protein kinase JAK2 (Homo sapiens, UniProt O60674); assay: Inhibition of recombinant JAK2 using poly(Glu,Ala,Tyr) as substrate after 2 hrs by luminescence assay
[9] = target: Cyclin-dependent kinase 2 (Homo sapiens) (UniProt P24941); assay: Inhibition of CDK2 in human HCT116 cells assessed as Rb phosphorylation at 200 nM after 24 hrs by Western blot analysis; type: cell-based; conditions: HCT-116
Outline: (§3)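 HCT-116 cells (2 × 10^5 in McCoy's medium with 2 mM L-glutamine and 10% FBS) seeded 16−24 h before dosing. Each dish exposed to one compound concentration or DMSO for 24 h. Lysis in modified RIPA buffer; protein by Bradford. 30 μg lysate run on 10% SDS−PAGE, blotted to PVDF, probed for phospho-Rb and β-actin. ECL detection.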

[10] = tested on: Ramos; assay: Antitumor activity against human Ramos cells xenografted in po/ip dosed BALB/c nude mouse assessed as tumor growth inhibition; type: functional, organism-based
Outline: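 Female BALB/c nude mice implanted sc in right flank with 7 × 10^6 Ramos cells; dosing began 12 days after inoculation at about 200 mm3, n = 8–10/group. Arms: 75 mg/kg po q.d. 2 days on/5 off in MC/Tween, or 15 mg/kg ip q.d.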

[11] = Oral bioavailability in Beagle dog at 10 mg/kg by LC-MS/MS analysis; conditions: in vivo
[12] = tested on: HCT-116; assay: Antitumor activity against human HCT116 cells xenografted in BALB/c nude mouse assessed as tumor growth inhibition at 50 mg/kg, po qd administered thrice in a week for 15 days; type: functional, organism-based; parameters: dose 50 mg/kg
Outline: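 Female BALB/c nude mice implanted sc with 5 × 10^6 HCT-116 cells; treatment began day 8 after inoculation when tumors were 75–144 mm3 (group mean 105 mm3), 9–10 mice/group. Oral gavage at 50 or 75 mg/kg, Mon/Wed/Fri, in 0.5% methylcellulose/0.1% Tween 80, to day 15. Volume (w2l)/2 measured twice weekly. %TGI from day-15 median volumes vs vehicle.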

[13] = target: Cytochrome P450 2C9 (Homo sapiens, UniProt P11712); assay: Inhibition of CYP2C9 in human liver microsomes using Tolbutamide as substrate after 60 mins by LC-MS/MS analysis; type: ADME, Microsome; outline: as §2
[14] = target: Cyclin-dependent kinase 2 (Homo sapiens) (UniProt P24941); assay: Inhibition of CDK2 in human HCT116 cells assessed as Rb phosphorylation at 40 nM after 24 hrs by Western blot analysis; type: cell-based; conditions: HCT-116; outline: as §3
[15] = Cmax in BALB/c mouse at 75 mg/kg, po by LC-MS/MS analysis; type: ADME, organism-based; parameters: dose 75 mg/kg, route oral; conditions: in vivo; outline: as §1

Chain of Cytochrome P450 2D6 (P10635 whole entry): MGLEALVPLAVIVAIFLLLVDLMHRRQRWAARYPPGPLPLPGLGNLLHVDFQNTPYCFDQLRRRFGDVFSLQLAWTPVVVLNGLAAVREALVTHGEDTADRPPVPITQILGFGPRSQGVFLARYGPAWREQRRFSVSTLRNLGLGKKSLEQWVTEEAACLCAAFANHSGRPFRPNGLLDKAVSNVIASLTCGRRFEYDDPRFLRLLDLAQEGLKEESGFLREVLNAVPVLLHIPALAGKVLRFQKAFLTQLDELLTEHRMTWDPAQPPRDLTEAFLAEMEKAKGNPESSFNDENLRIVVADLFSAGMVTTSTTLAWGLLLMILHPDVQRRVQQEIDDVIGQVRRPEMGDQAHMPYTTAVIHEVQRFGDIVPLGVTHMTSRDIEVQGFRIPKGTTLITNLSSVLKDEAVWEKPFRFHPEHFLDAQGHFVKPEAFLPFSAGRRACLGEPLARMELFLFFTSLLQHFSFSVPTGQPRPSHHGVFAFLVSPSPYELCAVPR
Chain of Cytochrome P450 2C19 (P33261 whole entry): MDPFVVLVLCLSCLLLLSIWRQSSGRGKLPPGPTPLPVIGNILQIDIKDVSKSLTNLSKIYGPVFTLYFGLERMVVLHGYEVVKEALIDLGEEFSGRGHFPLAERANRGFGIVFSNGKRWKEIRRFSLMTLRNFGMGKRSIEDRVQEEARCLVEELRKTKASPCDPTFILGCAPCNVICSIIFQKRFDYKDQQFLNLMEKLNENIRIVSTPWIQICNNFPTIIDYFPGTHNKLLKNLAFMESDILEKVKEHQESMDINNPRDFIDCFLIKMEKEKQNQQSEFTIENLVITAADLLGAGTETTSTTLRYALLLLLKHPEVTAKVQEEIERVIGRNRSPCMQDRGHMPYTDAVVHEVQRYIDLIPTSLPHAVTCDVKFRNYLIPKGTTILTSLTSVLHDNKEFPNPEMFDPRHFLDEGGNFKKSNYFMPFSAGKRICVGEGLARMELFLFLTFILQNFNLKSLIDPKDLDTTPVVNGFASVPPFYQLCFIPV
Chain of Cytochrome P450 2C9 (P11712 whole entry): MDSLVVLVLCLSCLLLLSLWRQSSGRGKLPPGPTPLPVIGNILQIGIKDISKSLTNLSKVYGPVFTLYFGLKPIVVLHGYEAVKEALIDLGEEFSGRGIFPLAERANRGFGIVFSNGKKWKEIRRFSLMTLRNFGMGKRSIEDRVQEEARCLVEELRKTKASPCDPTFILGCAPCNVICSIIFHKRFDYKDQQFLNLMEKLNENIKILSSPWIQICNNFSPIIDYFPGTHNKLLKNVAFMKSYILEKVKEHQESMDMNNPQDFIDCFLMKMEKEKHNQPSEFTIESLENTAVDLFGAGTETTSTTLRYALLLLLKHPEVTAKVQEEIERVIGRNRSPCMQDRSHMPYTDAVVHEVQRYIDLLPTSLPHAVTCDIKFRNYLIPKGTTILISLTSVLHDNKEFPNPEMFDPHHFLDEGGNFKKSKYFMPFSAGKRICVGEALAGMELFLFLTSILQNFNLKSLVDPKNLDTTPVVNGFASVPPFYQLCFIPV
Chain of Tyrosine-protein kinase JAK2 (O60674 whole entry): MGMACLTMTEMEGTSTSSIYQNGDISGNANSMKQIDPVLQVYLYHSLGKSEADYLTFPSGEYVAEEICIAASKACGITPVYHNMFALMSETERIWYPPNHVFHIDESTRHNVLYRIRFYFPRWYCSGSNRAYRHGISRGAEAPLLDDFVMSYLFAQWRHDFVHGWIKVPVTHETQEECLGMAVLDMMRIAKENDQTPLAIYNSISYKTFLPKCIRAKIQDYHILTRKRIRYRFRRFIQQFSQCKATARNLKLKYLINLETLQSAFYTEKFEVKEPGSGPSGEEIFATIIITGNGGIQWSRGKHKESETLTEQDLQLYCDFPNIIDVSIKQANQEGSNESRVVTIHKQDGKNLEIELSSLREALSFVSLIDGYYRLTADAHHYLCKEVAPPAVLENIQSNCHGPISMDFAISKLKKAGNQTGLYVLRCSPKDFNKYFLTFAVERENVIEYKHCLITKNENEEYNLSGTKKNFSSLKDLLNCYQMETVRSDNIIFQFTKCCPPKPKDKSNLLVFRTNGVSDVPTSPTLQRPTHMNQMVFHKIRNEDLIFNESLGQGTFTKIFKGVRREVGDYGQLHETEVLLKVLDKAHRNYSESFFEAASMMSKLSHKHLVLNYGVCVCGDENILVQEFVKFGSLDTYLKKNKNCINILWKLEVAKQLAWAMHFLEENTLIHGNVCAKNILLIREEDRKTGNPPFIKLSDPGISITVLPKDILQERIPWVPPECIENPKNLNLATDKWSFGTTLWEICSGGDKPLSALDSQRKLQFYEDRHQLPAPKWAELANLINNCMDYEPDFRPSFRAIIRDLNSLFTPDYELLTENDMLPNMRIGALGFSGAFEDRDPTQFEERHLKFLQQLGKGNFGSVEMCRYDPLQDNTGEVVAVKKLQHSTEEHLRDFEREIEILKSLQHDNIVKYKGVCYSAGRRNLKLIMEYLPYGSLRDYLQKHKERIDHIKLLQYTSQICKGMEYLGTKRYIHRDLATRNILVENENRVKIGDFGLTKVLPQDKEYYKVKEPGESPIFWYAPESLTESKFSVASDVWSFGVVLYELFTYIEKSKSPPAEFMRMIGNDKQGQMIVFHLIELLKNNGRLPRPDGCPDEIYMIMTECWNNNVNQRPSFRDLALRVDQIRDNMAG
Chain of Cytochrome P450 3A4 (P08684 whole entry): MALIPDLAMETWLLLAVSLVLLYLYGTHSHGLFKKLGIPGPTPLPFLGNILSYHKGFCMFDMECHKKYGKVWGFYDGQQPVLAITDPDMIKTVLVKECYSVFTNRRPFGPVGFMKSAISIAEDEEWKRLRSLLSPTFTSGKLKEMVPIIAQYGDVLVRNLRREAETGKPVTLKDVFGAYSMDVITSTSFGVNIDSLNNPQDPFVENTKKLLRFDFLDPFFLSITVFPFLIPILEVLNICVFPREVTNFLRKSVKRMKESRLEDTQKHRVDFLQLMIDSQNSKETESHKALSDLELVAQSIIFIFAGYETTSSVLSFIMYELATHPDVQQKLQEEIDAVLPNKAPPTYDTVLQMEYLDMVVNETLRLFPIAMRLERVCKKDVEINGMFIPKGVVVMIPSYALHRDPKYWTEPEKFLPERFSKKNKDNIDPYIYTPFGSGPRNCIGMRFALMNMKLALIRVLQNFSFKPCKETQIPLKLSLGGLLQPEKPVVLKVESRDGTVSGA

## CN1C/C=C/CCOc2cccc(c2)-c2ccnc(n2)Nc2cccc(c2)C1 [ZOTIRACICLIB]
[1]
  Vd: 23 L/kg
[2]
  Tmax: 30 min
[3]
  inhibition in vivo at 75 mg/kg: 42%
[4]
  IC50: > 25 µM
[5]
  IC50: > 25 µM
[6]
  Papp B→A at 5 µM: 274 nm/s
[7]
  IC50: 0.95 µM
[8]
  IC50: 0.073 µM
[9]
  inhibition: Active
[10]
  growth inhibition (GI): Dose-dependent effect
[11]
  bioavailability: 37%
[12]
  growth inhibition (GI): Active
[13]
  IC50: > 25 µM
[14]
  inhibition: Active
[15]
  Cmax: 1.03 µg/mL
